# Bioassay records deposited in PubChem by Broad Institute.
# Most compounds without a hit are left out; they make up all but 3% or so of the library.
# PGC1a acetyl inh – inhibitors of PGC1a acetylation signal, primary screen, cell-based, U2OS, AlphaScreen, inhibitor mode; AlphaScreen anti-acetyl-lysine; with virally co-expressed GCN5 acetyltransferase; inhibition, % at 15.6 µM; hit rate 0.17% among 350,000;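 active means every replicate shows inhibition of at least 40%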
# SIRT5 inh – SIRT5 desuccinylase inhibitors, primary screen, biochemical, fluorescence imaging, single point, set 5; Purified SirT5, succinyl-peptide AMC, trypsin-coupled fluorescence; inhibition, % at 15 µM; hit rate 1.1% among 330,000; in the data active means inhibition above about 15%
# Target sequence (Q9NXA8 whole entry, looked up): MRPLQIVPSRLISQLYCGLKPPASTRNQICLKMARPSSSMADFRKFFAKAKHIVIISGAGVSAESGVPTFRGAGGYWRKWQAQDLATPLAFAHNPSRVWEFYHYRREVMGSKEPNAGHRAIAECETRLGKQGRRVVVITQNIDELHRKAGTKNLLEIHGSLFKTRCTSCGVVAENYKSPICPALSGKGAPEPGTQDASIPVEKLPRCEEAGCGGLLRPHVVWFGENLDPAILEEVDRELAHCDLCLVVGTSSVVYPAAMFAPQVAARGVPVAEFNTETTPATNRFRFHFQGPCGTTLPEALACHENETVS
# S100A4 inh HTS – inhibitors of S100A4-myosin IIA peptide binding, primary screen, biochemical, fluorescence polarization, TAMRA-MyoIIA peptide; Protein S100-A4 (Homo sapiens), P26447; inhibition, % at 10.7 µM; hit rate 0.14% among 360,000; AID 652163, 2013;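 active means mean inhibition of at least 70% across replicates, with every replicate also reaching that level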
# Target sequence (P26447 whole entry, looked up): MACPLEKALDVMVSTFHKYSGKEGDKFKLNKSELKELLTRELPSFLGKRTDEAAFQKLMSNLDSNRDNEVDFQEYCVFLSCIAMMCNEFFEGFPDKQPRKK
#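 Material: S100A4 monomer protein | Medium: HEPES pH 7.2 with CaCl2, KCl, NaCl, DTT, Triton | Reagent: Labelled myosin peptide probe, 5 nM | Doses: One dose per compound | Times: 5 min incubation before reading | Benchmarks: Neutral control DMSO, positive control TFP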
# rRNA inh HTS – reduced GFP signal of wild-type E. coli, primary screen, bacterial rRNA inhibitor project, GFP/RFP fluorescence, OD600, single point. E. coli WT GFP vs humanized-ribosome RFP mutants, 24 h; hits give low values; DMSO median 0, no signal -100. GFP signal change (wild-type ribosome), % (test concentration not listed). hit rate 1.6% among 350,000. AID 720706, 2013;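 active means significant combined selectivity score with lowered wild-type GFP, culture density cut under 30%, mutant RFP and density less affected; inactive means any of these conditions unmet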
# Cneo AK release – Cryptococcus neoformans cell lysis inducers, primary screen, AK release luminescence, single concentration. C. neoformans lysis, adenylate kinase release luminescence, 4 h; normalised: neutral wells 0, clomiphene wells 100. lysis activity, % at 15 µM. hit rate 0.2% among 360,000;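 active means mean lysis activity across replicates of at least 80%, whatever share of replicates individually reach that level; inactive means mean lysis activity below 80%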
#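 Material – Cryptococcus neoformans yeast cells · Quantity – 5 × 10^6 yeast cells/mL · Buffer or medium – YPD medium · Compound – single dose · Timing – 4 h static compound exposure, 37 °C, read 1 h post-reagent · Signal – adenylate kinase release luminescence · Read-out basis – lysis from increased AK signal · Benchmarks – Clomiphene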
# C2C12 statin – suppressors of statin myotoxicity in C2C12 myotubes, primary screen, cell-based, single point, plate reader. AID 602340, 2012. C2C12 myotubes + simvastatin, ATP luminescence, 48 h; scaled: DMSO 0, geranylgeraniol control 100. rescue of ATP level, % at 7.49 µM. hit rate 0.78% among 330,000;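 active means mean ATP rescue above about 67%, or every replicate alone reaching that limit, limit read from the data, passing the limit was not always enough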;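 further: myotubes were challenged with 10 µM simvastatin during compound exposure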
# Hits are given with their value; - = inactive; . = not tested or not shown.
SMILES,PGC1a acetyl inh,SIRT5 inh,S100A4 inh HTS,rRNA inh HTS,Cneo AK release,C2C12 statin
Cc1cc(NC(=O)CSc2nc(CCC3CCCC3)nc3ccccc23)no1,-,.,.,.,-,-
C[C@@H]1CN([C@@H](C)CO)C(=O)c2cccc(NC(=O)C3CCCCC3)c2O[C@@H]1CN(C)C(=O)Nc1ccc(C(F)(F)F)cc1,-,-,-,-,-,-
O=S(=O)(c1ccccc1F)N1CC[C@@H]2[C@@H](CO)Nc3ccc(-c4ccc(F)cc4)cc3[C@@H]21,-,.,-,-,-,-
CC(NC(=O)Nc1ccc(O)cc1)(C(F)(F)F)C(F)(F)F,-,.,.,.,-,-
CN1CCN(C(=O)C[C@H]2CC[C@@H]3[C@H](COC[C@@H](O)CN3C(=O)C3CCCC3)O2)CC1,-,-,-,-,-,-
CC(C)C(OC(=O)c1ccccc1)c1nccc2ccccc12 (stereo not drawn),.,-,-,-28,-,-
O=C(OC(C(=O)NCc1ccc2c(c1)OCO2)c1ccccc1F)c1ccco1 (stereo not drawn),-,.,.,.,-,84
CC(=O)Nc1ccc(/C=N/Nc2nc3ccccc3[nH]2)cc1,.,-,-,-21,.,.
CCn1cc(C(=O)NCc2cccc(C(F)(F)F)c2)c(=O)c2ccc(C)nc21,-,-,-,-23,-,-
CO[C@H]1CN(C)C(=O)c2ccc(NC(=O)Nc3ccc(Cl)cc3)cc2OC[C@@H](C)NC[C@H]1C,-,.,.,-,.,-
Cc1ccc(NC(=S)NC(=O)c2cncc(Br)c2)cc1Cl,-,29.2,-,-,-,.
C[C@H](CO)N1C[C@H](C)[C@H](CN(C)C(=O)Nc2ccc(F)cc2)OCCCC[C@H](C)Oc2ccc(NS(=O)(=O)c3ccc(Cl)cc3)cc2C1=O,-,-,-,-,-,.
COc1ccccc1CNC(=O)C[C@@H]1CC[C@@H]2[C@H](COC[C@@H](O)CN2Cc2ccccc2)O1,-,-,-,-,109,-
O=C(Nc1ccc(F)cc1)c1ccc(CSc2ccc(Cl)cc2)o1,-,-,-,-31.8,-,.
CC(C)NC(=O)Nc1ccc2c(c1)CC(=O)N([C@@H](C)CO)C[C@@H](C)[C@@H](CN(C)S(=O)(=O)c1ccc(Cl)cc1)O2,-,-,-,-,102,-
COCCn1c(SCC(=O)N2CCC(C)CC2)nc2c(c1=O)SCC2,.,25,-,-,-,-
CS(=O)(=O)Nc1ccc2c(c1)[C@H]1C[C@H](CC(=O)NCC(F)(F)F)O[C@@H](CO)[C@H]1O2,-,-,-,-,-,-
CCCC(=O)Nc1ccc2c(c1)C(=O)N(C)C[C@H](OC)[C@H](C)CN(C(=O)c1cnccn1)[C@@H](C)CO2,-,-,-,-,-,-
COc1ccccc1N1CCN(/N=C\c2sccc2C)CC1,-,-,-,-28,.,.
Fc1ccc(COc2cccc3cccnc23)cc1,-,-,-,-,.,.
CC(=O)Nc1ccc2c(c1)C(=O)N(C)[C@H]1CC[C@H](CC(=O)Nc3cccc(F)c3)O[C@@H]1CO2,-,-,-,-,.,.
COC(=O)CC1COc2ccccc2N1C(=O)c1ccc(Cl)cc1 (stereo not drawn),-,.,.,.,-,-
CC(C)n1c2ccccc2c2cc([N+](=O)[O-])ccc21,.,-,-,-,.,.
C[C@H]1CCCCO[C@H](CN(C)C(=O)Nc2ccc(F)cc2)[C@@H](C)CN([C@@H](C)CO)C(=O)c2cc(NC(=O)Cc3ccccc3)ccc2O1,-,-,-,-,-,-
C[C@H](CO)N1C[C@H](C)[C@@H](CN(C)CC2CCCC2)Oc2cc(Br)ccc2S1(=O)=O,-,16,-,-,-,-
SMILES,PGC1a acetyl inh,SIRT5 inh,S100A4 inh HTS,rRNA inh HTS,Cneo AK release,C2C12 statin
CC=Cc1ccc2n(c1=O)C[C@H]1[C@H](CO)[C@@H](C(=O)N3CCCCC3)[C@@H]2N1C(=O)C1CCC1 (mixture of isomers),.,-,-,-,-,-
C[C@@H]1CN([C@@H](C)CO)S(=O)(=O)c2ccc(/C=C/c3ccccc3)cc2O[C@@H]1CN(C)C(=O)NC1CCCC1,-,20.2,-,-,-,92.6
CO[C@@H]1CN(C)C(=O)c2ccc(NC(=O)c3ccccc3)cc2OC[C@H](C)N(C(C)=O)C[C@@H]1C,-,-,-,-,.,.
CCOC(=O)c1[nH]c2ccc(OC)cc2c1NC(=O)OC,-,.,.,.,-,-
C[C@H](CO)N1C[C@H](C)[C@@H](CN(C)C(=O)Nc2cccc3ccccc23)Oc2ccc(NC(=O)C3CCCCC3)cc2C1=O,-,-,.,-,.,-
C[C@H]1CN([C@@H](C)CO)C(=O)c2cc(C#CCN(C)C)cnc2O[C@@H]1CN(C)C(=O)CN1CCOCC1,-,-,-,-,-,-
COC(=O)CC1=C(c2ccc([N+](=O)[O-])cc2)CCC1=O,-,16,-,-19,-,-
Cc1ccccc1OCC(=O)Nc1cnn(CCCC(=O)O)c1,.,17.0,-,-,-,-
COc1cc2c(c(O)c1OC)C(=O)C(OC)CCC2 (stereo not drawn),-,.,.,.,-,89
Cc1nnc(N2C(=O)C(O)=C(C(=O)c3ccco3)C2c2ccc(F)cc2)s1 (stereo not drawn),-,.,-,-,-,-
CCCN(C)C[C@H]1OCCCC[C@H](C)Oc2ccc(NS(=O)(=O)c3cn(C)cn3)cc2C(=O)N([C@H](C)CO)C[C@H]1C,-,.,.,-,.,-
COc1cc2cc(CN(CCc3cccc(C)c3)C(=S)NCCCN(C)C)c(=O)[nH]c2cc1OC,.,-,-,-38,.,.
CCNC(=O)C[C@@H]1CC[C@@H]2[C@H](COc3ccc(NC(=O)Nc4ccccc4Cl)cc3C(=O)N2C)O1,-,-,-,-,-,-
O=C(c1ccco1)N1N=C(c2ccccc2O)CC1c1cccs1 (stereo not drawn),-,.,-,-,-,70.3
Cc1[nH]c2ccccc2c1/C=C(\C#N)C(=O)NCC1CCCO1 (stereo not drawn),.,-,-,-23.3,.,.
CC(=O)N(C)C[C@H]1Oc2cc(C#Cc3ccc(F)cc3)ccc2S(=O)(=O)N([C@H](C)CO)C[C@H]1C,-,-,-,-,-,-
COCc1n[nH]c(=S)n1-c1ccccc1,-,.,.,.,-,-
CC(=O)Nc1nc2n(n1)C(c1ccc(F)cc1)C=C(c1ccccc1)N2 (stereo not drawn),-,.,.,.,-,133
CCOC(=O)C1CCN(C(=O)c2cc3c(=O)n4ccccc4nc3s2)CC1,.,-,-,-,-,.
